One data set relates to A-431. In words: Antiproliferative activity against human A431 cells overexpressing wild-type EGFR after 72 hrs by MTT assay. Type of data set: functional, cell-based. The note with it: A-431, 72 h. A general note: Tetrazolium dyes change colour on reduction, which living cells bring about.
In the next data set the test system is NCI-H1975. Briefly: Antiproliferative activity against human NCI-H1975 cells expressing L858R/T790M mutant EGFR after 72 hrs by MTT assay. The settings on record: NCI-H1975, 72 h. The format is functional, cell-based.
Data set [1] addresses T1, Epidermal growth factor receptor (Homo sapiens, UniProt P00533). In words: Inhibition of wild type human EGFR preincubated for 5 mins followed by ATP addition for 30 mins by HTRF assay.
Data set [2] deals with Epidermal growth factor receptor (Homo sapiens, UniProt P00533, L858R). Briefly: Inhibition of recombinant human EGFR L858R mutant expressed in baculovirus infected insect cells preincubated for 5 mins followed by ATP addition for 30 mins by HTRF assay. Summed up: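 Purchased EGFR L858R kinase and substrate were preincubated with compound for 5 min in enzymatic buffer. ATP was then added to start the reaction, which ran 30 min at room temperature. It was stopped with EDTA-containing detection reagents, and HTRF detection ran for 1 h. IC50 was fitted from the dose-response data as the mean of three independent experiments.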
Chain of Epidermal growth factor receptor (Homo sapiens, UniProt P00533, L858R) (P00533 25-1210 L858R limits assumed): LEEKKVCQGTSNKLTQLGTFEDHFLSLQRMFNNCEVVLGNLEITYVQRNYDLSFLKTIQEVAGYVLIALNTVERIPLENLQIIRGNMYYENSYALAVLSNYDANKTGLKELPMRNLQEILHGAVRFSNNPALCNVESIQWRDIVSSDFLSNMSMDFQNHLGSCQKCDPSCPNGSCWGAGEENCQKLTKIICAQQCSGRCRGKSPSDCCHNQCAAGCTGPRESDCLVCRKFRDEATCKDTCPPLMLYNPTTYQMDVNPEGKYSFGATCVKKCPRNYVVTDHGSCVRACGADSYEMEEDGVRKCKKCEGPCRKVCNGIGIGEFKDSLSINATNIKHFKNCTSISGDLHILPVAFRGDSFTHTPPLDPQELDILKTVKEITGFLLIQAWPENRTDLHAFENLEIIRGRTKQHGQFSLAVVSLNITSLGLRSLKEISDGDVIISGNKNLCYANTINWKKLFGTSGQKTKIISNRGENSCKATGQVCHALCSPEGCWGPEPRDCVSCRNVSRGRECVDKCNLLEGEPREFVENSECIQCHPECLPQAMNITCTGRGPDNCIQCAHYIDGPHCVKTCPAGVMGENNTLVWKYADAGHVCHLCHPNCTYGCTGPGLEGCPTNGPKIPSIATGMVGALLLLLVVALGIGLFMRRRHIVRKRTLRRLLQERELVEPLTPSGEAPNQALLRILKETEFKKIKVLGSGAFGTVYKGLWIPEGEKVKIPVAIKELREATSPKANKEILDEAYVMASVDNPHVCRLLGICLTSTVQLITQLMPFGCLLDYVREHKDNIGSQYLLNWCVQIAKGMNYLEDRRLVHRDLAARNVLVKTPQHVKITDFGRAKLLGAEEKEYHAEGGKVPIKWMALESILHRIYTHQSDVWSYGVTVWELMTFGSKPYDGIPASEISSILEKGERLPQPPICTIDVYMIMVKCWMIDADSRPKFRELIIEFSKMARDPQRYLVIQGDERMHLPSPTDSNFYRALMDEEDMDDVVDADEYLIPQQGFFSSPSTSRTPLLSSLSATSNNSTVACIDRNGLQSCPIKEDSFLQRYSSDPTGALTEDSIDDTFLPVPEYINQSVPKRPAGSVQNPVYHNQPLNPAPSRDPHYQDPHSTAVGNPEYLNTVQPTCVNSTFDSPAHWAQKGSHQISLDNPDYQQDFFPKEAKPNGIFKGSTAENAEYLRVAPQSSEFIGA

In data set [3] the target is Epidermal growth factor receptor (Homo sapiens, UniProt P00533, T790M). Briefly: Inhibition of EGFR T790M mutant (unknown origin) preincubated for 5 mins followed by ATP addition for 30 mins by HTRF assay. The format is protein assay. (In general: Time-resolved FRET reads energy transfer from a long-lived donor to a nearby acceptor.)
Chain of Epidermal growth factor receptor (Homo sapiens, UniProt P00533, T790M) (P00533 25-1210 T790M limits assumed): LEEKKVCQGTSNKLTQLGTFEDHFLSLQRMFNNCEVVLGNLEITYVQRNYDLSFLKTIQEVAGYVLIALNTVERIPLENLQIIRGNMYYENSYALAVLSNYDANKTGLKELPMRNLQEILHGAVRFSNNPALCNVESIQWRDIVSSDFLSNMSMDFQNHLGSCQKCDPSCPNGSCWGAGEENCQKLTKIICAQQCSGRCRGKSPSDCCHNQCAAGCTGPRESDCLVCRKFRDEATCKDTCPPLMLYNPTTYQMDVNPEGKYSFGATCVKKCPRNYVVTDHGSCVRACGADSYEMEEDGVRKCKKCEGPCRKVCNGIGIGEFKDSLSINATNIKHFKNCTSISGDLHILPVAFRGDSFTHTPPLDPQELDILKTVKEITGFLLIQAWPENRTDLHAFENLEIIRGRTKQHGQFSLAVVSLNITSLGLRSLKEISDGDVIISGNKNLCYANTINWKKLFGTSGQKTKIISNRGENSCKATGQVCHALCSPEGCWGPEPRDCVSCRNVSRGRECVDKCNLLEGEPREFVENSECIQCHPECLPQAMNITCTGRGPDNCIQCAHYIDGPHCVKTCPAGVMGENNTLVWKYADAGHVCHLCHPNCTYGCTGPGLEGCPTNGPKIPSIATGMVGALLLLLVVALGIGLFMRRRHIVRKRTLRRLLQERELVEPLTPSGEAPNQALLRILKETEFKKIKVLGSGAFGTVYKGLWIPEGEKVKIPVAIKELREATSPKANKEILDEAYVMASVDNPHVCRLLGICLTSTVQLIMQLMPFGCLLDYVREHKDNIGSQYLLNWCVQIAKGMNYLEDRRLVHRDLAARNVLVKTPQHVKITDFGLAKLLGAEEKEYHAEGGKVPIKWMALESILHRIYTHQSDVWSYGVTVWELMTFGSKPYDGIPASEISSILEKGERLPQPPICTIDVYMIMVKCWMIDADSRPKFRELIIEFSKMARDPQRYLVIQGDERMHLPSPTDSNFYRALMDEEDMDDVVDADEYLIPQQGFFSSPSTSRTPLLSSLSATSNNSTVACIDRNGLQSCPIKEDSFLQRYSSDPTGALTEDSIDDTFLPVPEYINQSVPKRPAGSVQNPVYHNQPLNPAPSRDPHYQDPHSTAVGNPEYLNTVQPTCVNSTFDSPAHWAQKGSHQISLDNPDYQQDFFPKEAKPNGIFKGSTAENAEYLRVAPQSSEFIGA
The subject of another data set is A549. In words: Cytotoxicity against human A549 cells assessed as cell growth inhibition after 72 hrs by MTT assay. Type of data set: ADME, cell-based. The note with it: A549, 72 h.
In a further data set the test system is HepG2. In words: Cytotoxicity against human HepG2 cells assessed as cell growth inhibition after 72 hrs by MTT assay. The format is ADME, cell-based. The settings on record: HepG2, 72 h.
For data set [4], the target named is T1, Epidermal growth factor receptor. Briefly: Inhibition of EGF-induced EGFR phosphorylation in human A431 cells at 1 uM preincubated for 1 hr followed by EGF addition for 15 mins by Western blot analysis. The format is cell-based. The note with it: A-431. Summed up: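 A431 cells (5 x 10^5/well) were seeded overnight. They were exposed to 1 µM compound for 1 h at 37 °C, then immediately given EGF (20 ng/ml) for 15 min. Whole-cell lysates were made in Tris/NaCl/EDTA/SDS/deoxycholate/NP-40 buffer with aprotinin and PMSF, then cleared at 4 °C. Equal protein was run on SDS-PAGE and blotted for EGFR, p-EGFR and β-actin, with ECL detection.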

Data set [5] shares this target. In words: Inhibition of EGF-induced EGFR phosphorylation in human A431 cells at 1 uM preincubated for 1 hr followed by compound washout for 5 hrs and subsequent EGF addition for 15 mins by Western blot analysis. The format is cell-based. The settings on record: A-431. Summed up: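 A431 cells (5 x 10^5/well) were seeded overnight and treated with 1 µM compound for 1 h at 37 °C. Cells were washed 10 times with fresh medium over 5 h, then stimulated with EGF (20 ng/ml) for 15 min. Lysates were made in RIPA-type buffer with protease inhibitors, and equal protein was immunoblotted for EGFR, p-EGFR and β-actin, with ECL detection.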

A short description of data set [6]: Chemical stability of the compound assessed as compound remaining at 1 uM at pH 7.4 after 24 hrs by HPLC-HRMS method. The format is physicochemical. The settings on record: buffer, read-out: Stability. The method, boiled down: (§1)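 Buffers were 0.2 M PBS at pH 7.4, 9.0 or 10.0, held at 37 °C. Compound stock was made in CH3CN, then diluted into pre-warmed buffer. Aliquots taken at regular time points were injected directly into LC-TOF MS, and percentage of parent compound remaining was read out.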

A short description of data set [7]: Chemical stability of the compound assessed as compound remaining at 1 uM at pH 9 after 24 hrs by HPLC-HRMS method. The settings on record: buffer, read-out: Stability. Type of data set: physicochemical. The method, boiled down: as §1
The nature of data set [8]: Chemical stability of the compound assessed as compound remaining at 1 uM at pH 10 after 24 hrs by HPLC-HRMS method. The format is physicochemical. The note with it: buffer, read-out: Stability. The method, boiled down:
as §1

Structures are written as SMILES. Calls of active or inactive are those of the source. No cut-off for these calls is given here.

T1 sequence (P00533 whole entry): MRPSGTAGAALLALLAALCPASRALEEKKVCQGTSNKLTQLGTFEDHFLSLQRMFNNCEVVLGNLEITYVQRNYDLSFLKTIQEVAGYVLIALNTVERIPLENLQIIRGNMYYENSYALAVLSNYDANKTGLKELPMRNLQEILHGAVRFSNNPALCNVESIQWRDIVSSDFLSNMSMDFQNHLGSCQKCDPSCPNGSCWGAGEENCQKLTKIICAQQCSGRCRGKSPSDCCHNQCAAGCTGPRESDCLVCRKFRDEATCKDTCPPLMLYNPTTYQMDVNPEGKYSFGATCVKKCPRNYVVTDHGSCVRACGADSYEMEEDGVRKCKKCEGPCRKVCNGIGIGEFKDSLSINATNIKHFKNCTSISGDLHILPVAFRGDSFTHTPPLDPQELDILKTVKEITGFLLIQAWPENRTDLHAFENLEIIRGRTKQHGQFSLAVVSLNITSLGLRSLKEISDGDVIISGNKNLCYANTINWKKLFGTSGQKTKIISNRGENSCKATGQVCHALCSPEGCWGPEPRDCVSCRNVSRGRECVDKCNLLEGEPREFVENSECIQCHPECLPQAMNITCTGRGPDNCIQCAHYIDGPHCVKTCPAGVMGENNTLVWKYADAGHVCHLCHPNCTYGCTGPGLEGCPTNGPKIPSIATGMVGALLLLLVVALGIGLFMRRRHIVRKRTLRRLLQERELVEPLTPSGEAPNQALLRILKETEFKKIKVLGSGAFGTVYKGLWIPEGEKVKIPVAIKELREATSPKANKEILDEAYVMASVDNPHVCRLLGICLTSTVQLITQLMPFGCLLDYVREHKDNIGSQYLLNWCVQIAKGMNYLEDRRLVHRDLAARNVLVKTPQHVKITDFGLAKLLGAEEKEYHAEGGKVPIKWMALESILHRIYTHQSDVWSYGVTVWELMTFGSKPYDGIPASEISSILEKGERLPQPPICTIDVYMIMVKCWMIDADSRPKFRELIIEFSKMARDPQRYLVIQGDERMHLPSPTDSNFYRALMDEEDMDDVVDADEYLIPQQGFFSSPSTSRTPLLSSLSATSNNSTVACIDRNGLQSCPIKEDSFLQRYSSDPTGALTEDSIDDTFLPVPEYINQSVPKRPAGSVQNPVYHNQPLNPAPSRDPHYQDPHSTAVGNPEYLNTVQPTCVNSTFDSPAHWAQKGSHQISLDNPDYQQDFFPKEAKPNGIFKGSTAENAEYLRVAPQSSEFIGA

For `COCCOc1cc2ncnc(Nc3ccc(F)c(Cl)c3)c2cc1NC(=O)[C@@H]1COC(=O)N1`, the figures for the concentration for half-maximal inhibition (IC50) with A-431 and in the data set on NCI-H1975 were 25.9 µM and 22.1 µM, respectively.
The like results for `CN1CCC(COc2cc3ncnc(Nc4ccc(F)c(Cl)c4F)c3cc2NC(=O)[C@@H]2COC(=O)N2)CC1` were, in that order, 2.43 µM and 21.1 µM.
Regarding `O=C1N[C@H](C(=O)Nc2cc3c(Nc4ccc(F)c(Cl)c4)ncnc3cc2OCC(F)(F)F)CO1`, the half-maximal inhibitory concentration (IC50) with A-431 was 33.9 µM; with NCI-H1975 it was greater than 50 µM.
The like results for `CCOc1cc2ncnc(Nc3ccc(OCc4ccccn4)c(Cl)c3)c2cc1NC(=O)[C@@H]1COC(=O)N1` were, in that order, greater than 50 µM and 23.3 µM.
For `O=C1N[C@H](C(=O)Nc2cc3c(Nc4ccc(F)c(Cl)c4)ncnc3cc2OCCN2CCCCC2)CO1`, the IC50 in the data set with A-431 is 3.5 µM; in the data set on NCI-H1975, 5.85 µM; in data set [1], 0.0255 µM; in data set [2], 0.00779 µM; in data set [3] it was 0.333 µM; in the data set on A549, 42.9 µM. Besides, the IC50 in the data set on HepG2 is greater than 50 µM.
With `CCOc1cc2ncnc(Nc3ccc(OCC4CC4)c(Cl)c3)c2cc1NC(=O)[C@H]1NC(=O)O[C@@H]1C`, the results for the IC50 in the data set with A-431 and in the data set with NCI-H1975 were 7.35 µM and 12.7 µM, respectively.
Regarding `COc1cc2ncnc(Nc3ccc(F)c(Cl)c3)c2cc1NC(=O)[C@H]1NC(=O)O[C@@H]1C`, the IC50 is 8.65 µM in the data set with A-431; 8.98 µM in the data set with NCI-H1975; 0.00198 µM in [1]; 0.00035 µM in data set [2]; 0.0402 µM in [3]; greater than 50 µM in the data set with A549. For the same compound, in the data set on HepG2, the IC50 is greater than 50 µM.
Take `CCOc1cc2ncnc(Nc3ccc(OCC4CC4)c(Cl)c3)c2cc1NC(=O)[C@@H]1COC(=O)N1`: the IC50 with A-431 amounted to 5.05 µM; in the data set with NCI-H1975 it was 5.08 µM; in data set [1], 0.0378 µM; in data set [2], 0.0521 µM; in data set [3] it was 0.0808 µM; in the data set on A549 it was 28.9 µM. The IC50 in the data set on HepG2 was greater than 100 µM.
In the case of `CCOc1cc2ncnc(Nc3ccc4c(cnn4Cc4cccc(F)c4)c3)c2cc1NC(=O)[C@H]1COC(=O)N1`, the IC50 is 18.9 µM in the data set with A-431 and greater than 50 µM in the data set with NCI-H1975.
Turning to `CCOc1cc2ncnc(Nc3ccc(OCc4cccc(F)c4)c(Cl)c3)c2cc1NC(=O)[C@H]1COC(=O)N1`, the IC50 in the data set on A-431 was 4.15 µM; in the data set on NCI-H1975, 4.75 µM; in [1] it was 0.00119 µM; in data set [2] it was 0.00549 µM; in data set [3], 0.111 µM; with A549, greater than 50 µM. The IC50 in the data set on HepG2 was greater than 100 µM.
For `COc1cc2ncnc(Nc3ccc(F)c(Cl)c3)c2cc1NC(=O)[C@@H]1CCC(=O)N1`, the IC50 in the data set with A-431 is 21.8 µM; with NCI-H1975, greater than 50 µM.
The like results for `CN1CCC(COc2cc3ncnc(Nc4ccc(F)c(Cl)c4F)c3cc2NC(=O)[C@H]2COC(=O)N2)CC1` were, in that order, 5.3 µM and 13.5 µM.
The like results for `COc1cc2ncnc(Nc3ccc(F)c(Cl)c3)c2cc1NC(=O)[C@H]1COC(=O)N1` were, in that order, 16.8 µM and 21.2 µM.
`COc1cc2ncnc(Nc3ccc(F)c(Cl)c3)c2cc1NC(=O)[C@@H]1COC(=O)N1`: the IC50 is 9.2 µM in the data set with A-431; 6.8 µM in the data set on NCI-H1975; 0.00106 µM in data set [1]; 0.00031 µM in data set [2]; 0.0263 µM in data set [3]; 14.9 µM in the data set on A549. The IC50 in the data set on HepG2 was greater than 100 µM. Besides, in data set [4], the inhibition entry was “Active”. Moreover, in data set [5], the inhibition result is “inactive”. The figures for the remaining at 24 h, 1 µM in data set [6], in [7] and in [8] were 97.1%, 89.9% and 85.8%, respectively.
With `O=C1N[C@H](C(=O)Nc2cc3c(Nc4ccc(F)c(Cl)c4)ncnc3cc2O[C@H]2CCOC2)CO1`, the IC50 with A-431 was 22.8 µM; in the data set on NCI-H1975, 9.33 µM.
In the case of `CCOc1cc2ncnc(N[C@@H](C)c3ccccc3)c2cc1NC(=O)[C@@H]1COC(=O)N1`, the IC50 is 16.9 µM in the data set on A-431; 15.3 µM with NCI-H1975; 0.00552 µM in [1]; 0.00071 µM in data set [2]; greater than 1 µM in [3].
In the case of `CCOc1cc2ncnc(Nc3ccc4c(cnn4Cc4cccc(F)c4)c3)c2cc1NC(=O)[C@@H]1COC(=O)N1`, the IC50 came to 10.8 µM in the data set with A-431 and 10.5 µM with NCI-H1975.
The like results for `O=C1N[C@@H](C(=O)Nc2cc3c(Nc4ccc(F)c(Cl)c4)ncnc3cc2OCCCN2CCOCC2)CO1` were, in that order, greater than 50 µM and 37.2 µM.
Turning to `O=C1N[C@H](C(=O)Nc2cc3c(Nc4ccc(F)c(Cl)c4)ncnc3cc2OCCCN2CCOCC2)CO1`, the IC50 in the data set with A-431 stood at 48.7 µM; in the data set with NCI-H1975 it was 12.3 µM; in data set [1], 0.00454 µM; in [2], 0.00083 µM; in data set [3], 0.0587 µM.
Turning to `CN1CC[C@H](Oc2cc3ncnc(Nc4ccc(F)c(Cl)c4)c3cc2NC(=O)[C@@H]2COC(=O)N2)C1`, the IC50 in the data set on A-431 came to 12.6 µM; in the data set on NCI-H1975, 13.6 µM.
For `COCCOc1cc2ncnc(Nc3ccc(F)c(Cl)c3)c2cc1NC(=O)[C@H]1COC(=O)N1` the same measures were greater than 50 µM and greater than 50 µM.
For `CN1CCOC[C@@H]1COc1cc2ncnc(Nc3ccc(F)c(Cl)c3)c2cc1NC(=O)[C@@H]1COC(=O)N1` the same measures were 18.7 µM and 7.4 µM.
With `CCOc1cc2ncnc(Nc3ccc(Oc4ccc(C)nc4)c(Cl)c3)c2cc1NC(=O)[C@@H]1COC(=O)N1`, the IC50 is 11.2 µM with A-431 and 7.65 µM in the data set on NCI-H1975.
As for `COc1cc2ncnc(Nc3cccc(Br)c3)c2cc1NC(=O)[C@H]1COC(=O)N1`, the IC50 stood at 14.3 µM with A-431 and 11.1 µM with NCI-H1975.
For `CCOc1cc2ncnc(N[C@@H](C)c3ccccc3)c2cc1NC(=O)[C@H]1COC(=O)N1` the same measures were 15 µM and 4.95 µM.
For the compound `COc1cc2ncnc(Nc3cccc(Br)c3)c2cc1NC(=O)[C@@H]1COC(=O)N1`, the IC50 in the data set on A-431 is 7.25 µM; in the data set with NCI-H1975, 9.08 µM; in [1], 0.00047 µM; in data set [2], 0.00038 µM; in data set [3] it was 0.126 µM; in the data set on A549, greater than 50 µM. For the same compound, the IC50 in the data set on HepG2 is greater than 100 µM.
Regarding `COc1cc2ncnc(Nc3cccc(C(F)(F)F)c3)c2cc1NC(=O)[C@@H]1COC(=O)N1`, the IC50 is 13.5 µM in the data set on A-431 and 10.8 µM in the data set on NCI-H1975.
For `CCOc1cc2ncnc(Nc3ccc(OCc4ccccn4)c(Cl)c3)c2cc1NC(=O)[C@H]1COC(=O)N1` the same measures were greater than 50 µM and greater than 50 µM.
For `O=C1N[C@@H](C(=O)Nc2cc3c(Nc4ccc(F)c(Cl)c4)ncnc3cc2O[C@H]2CCOC2)CO1` the same measures were 11 µM and greater than 50 µM.
On to `COc1ccc(Nc2ncnc3cc(OC)c(NC(=O)[C@@H]4COC(=O)N4)cc23)cc1`, for which the IC50 was 34.9 µM with A-431 and 10 µM with NCI-H1975.
Turning to `CCOc1cc2ncnc(Nc3ccc(OCc4cccc(F)c4)c(Cl)c3)c2cc1NC(=O)[C@H]1NC(=O)O[C@@H]1C`, the IC50 in the data set with A-431 was 3.36 µM; in the data set on NCI-H1975 it was 4.28 µM; in [1], 0.00257 µM; in data set [2], 0.012 µM; in data set [3], 0.295 µM; with A549, 32.9 µM. Also, in the data set on HepG2, the IC50 was 30.8 µM.
For `CCOc1cc2ncnc(Nc3ccc(OCc4cccc(F)c4)c(Cl)c3)c2cc1NC(=O)[C@@H]1COC(=O)N1`, the IC50 with A-431 amounted to 3.89 µM; in the data set with NCI-H1975, 3.87 µM; in [1], 0.00134 µM; in data set [2] it was 0.00562 µM; in [3] it was 0.0532 µM; in the data set with A549 it was 11.6 µM. Moreover, the IC50 with HepG2 was greater than 50 µM.

The IC50 is the concentration at which inhibition is half-maximal.

(Values after ChEMBL document CHEMBL3817746, “6-Oxooxazolidine-quinazolines as noncovalent inhibitors with the potential to target mutant forms of EGFR” (Bioorg Med Chem, 2016).)
